Source: ChEMBL document CHEMBL3860103, “Antibacterial and Antibiofilm Activity of Cationic Small Molecules with Spatial Positioning of Hydrophobicity: An in Vitro and in Vivo Evaluation” (J Med Chem, 2016)
Active and inactive are the calls of the source. The calls are words filed in the database; no cut-off is given here.

Assays:
Escherichia coli [1] = test: Induction of biofilm disruption in Escherichia coli after 24 hrs by confocal laser-scanning microscopy; format: functional
How it was run: (§1)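 Biofilms grown on glass coverslips from ~10^5 CFU/mL: S. aureus in nutrient medium + 1% glucose + 1% NaCl, 24 h; E. coli in M9 + 0.5% glycerol + 0.02% casamino acid, 72 h; stationary, 37 °C. After PBS wash, treated 24 h at 37 °C with 32 µg/mL in the same medium; media-only control. Stained with SYTO 9 (5 µM), imaged by confocal microscopy.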

Staphylococcus aureus [2] = test: Induction of biofilm disruption in Staphylococcus aureus after 24 hrs by confocal laser-scanning microscopy; format: functional; how it was run: as §1
Escherichia coli [3] = test: Antibacterial activity against Escherichia coli incubated for 24 hrs; format: functional
How it was run: (§2)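 Broth microdilution: 6 h cultures diluted to ~10^5 CFU/mL in medium; compounds 2-fold serially diluted in water, mixed 1:3 with bacterial suspension. Incubated 24 h, 37 °C; OD600 read. MIC = concentration with OD similar to medium-only control. Triplicate wells, experiments repeated at least twice.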

[4] = Induction of hemolysis in human RBC incubated for 1 hr; format: cell-based, Erythrocyte; settings: red blood cells
How it was run: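 Washed human RBCs from heparinized blood, 5 vol% in PBS, mixed 3:1 with serially diluted compounds; 1 h at 37 °C. Centrifuged; supernatant A540 read. Hemolysis % = (A−A0)/(Atotal−A0)×100, with water as 0% and 0.1 vol% Triton X-100 as full lysis.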

Staphylococcus aureus [5] = test: Antibacterial activity against methicillin-resistant Staphylococcus aureus incubated for 24 hrs; format: functional
How it was run: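 MRSA (ATCC 33591) from a 6 h culture (~10^9 CFU/mL), diluted to ~10^5 CFU/mL in medium. Compounds in water, 2-fold serial dilutions, combined with the bacteria at 1:3 by volume and incubated 24 h at 37 °C. OD600 read. MIC is the lowest concentration whose OD matches the media-only control. Triplicate wells; experiments repeated at least twice.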

Staphylococcus aureus [6] = test: Antibacterial activity against Staphylococcus aureus incubated for 24 hrs; format: functional; how it was run: as §2
Staphylococcus aureus [7] = test: Induction of membrane depolarization in Staphylococcus aureus at 32 ug/ml after 0 to 20 mins by […] dye based assay; format: functional
How it was run: (§3)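 Membrane-potential dye DiSC3(5) taken up by S. aureus or E. coli; depolarization followed as rise in dye fluorescence after adding compounds at 32 µg/mL.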

Escherichia coli [8] = test: Induction of membrane permeabilization in Escherichia coli at 32 ug/ml after 0 to 20 mins by propidium iodide dye based assay; format: functional
How it was run: (§4)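 Membrane permeabilization of S. aureus or E. coli followed as increase in propidium iodide fluorescence after adding compounds at 32 µg/mL.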

[9] = Selectivity index, ratio of HC50 for induction of hemolysis in human RBC to MIC for Escherichia coli
Escherichia coli [10] = test: Induction of membrane depolarization in Escherichia coli at 32 ug/ml after 0 to 20 mins by […] dye based assay; format: functional; how it was run: as §3
[11] = Selectivity index, ratio of HC50 for induction of hemolysis in human RBC to MIC for Staphylococcus aureus
Staphylococcus aureus [12] = test: Induction of membrane permeabilization in Staphylococcus aureus at 32 ug/ml after 0 to 20 mins by propidium iodide dye based assay; format: functional; how it was run: as §4
Staphylococcus aureus [13] = test: Antibacterial activity against Staphylococcus aureus infected in BALB/c mouse model of superficial skin infection and biofilm formation assessed as reduction in bacterial load in skin at 40 mg/kg applied topically once daily for 4 days and measured 18 hrs after last dose by FEI field emission scanning electron microscopy relative to un-treated control; format: functional, organism-based
How it was run: (§5)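 Female BALB/c mice (6–8 weeks, 18–22 g) made neutropenic with cyclophosphamide i.p. (150 mg/kg, then 100 mg/kg 3 days later), anesthetized, backs shaved, wounded and infected with MRSA ATCC 33591. After 24 h biofilm formation, 40 mg/kg applied topically to wound once daily for 4 days (n = 5/group; untreated control). Skin collected 18 h after last dose for CFU/g; portions formalin-fixed for SEM.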

Staphylococcus aureus [14] = test: Antibacterial activity against Staphylococcus aureus infected in BALB/c mouse model of superficial skin infection and biofilm formation assessed as reduction in bacterial load in skin at 40 mg/kg applied topically once daily for 4 days and measured 18 hrs after last dose; format: functional; how it was run: as §5
Mus musculus [15] = test: Toxicity in topically dosed mouse assessed as induction of skin darkening at 200 mg/kg after 14 days by OECD425 guidelines based method; format: organism-based; settings: in vivo, topical_or_ocular, 336 h
[16] = Induction of membrane hydration changes in Laurdan dye containing DPPC liposomes assessed as reduction in general polarization at 25 to 100 ug/ml by luminescence spectrometry; format: physicochemical
How it was run: (§6)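 Liposomes of 0.5 mM DPPG:DPPE (88:12) or 0.5 mM DPPC with Laurdan (lipid:dye 100:1), hydrated in PBS pH 7.4, 10 freeze–thaw cycles, sonicated 15 min at 70 °C. Compounds added in PBS (lipid:compound 7.4:1), tested at 25, 50, 100 µg/mL; emission at 440 and 490 nm (ex 350 nm), 37 °C. GP = (I440−I490)/(I440+I490).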

[17] = Toxicity in HEK293 cells assessed as induction of cell death at 32 ug/ml incubated for 24 hrs by calcein AM and propidium iodide dye based fluorescence microscopy; settings: human, hek293, 24 h
How it was run: (§7)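 HEK 293 cells seeded ~10^4 cells/well, treated with compounds for 24 h (16, 32 or 64 µg/mL); 0.1% Triton X positive, untreated negative control. Stained with calcein AM (2 µM) and PI (4.5 µM) 15 min at 37 °C, 5% CO2; imaged by fluorescence microscopy, 20X objective.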

[18] = Toxicity in HEK293 cells assessed as cell density level at 16 ug/ml incubated for 24 hrs by calcein AM and propidium iodide dye based fluorescence microscopy; settings: human, hek293, 24 h; how it was run: as §7
[19] = Toxicity in HEK293 cells assessed as induction of cell death at 64 ug/ml incubated for 24 hrs by calcein AM and propidium iodide dye based fluorescence microscopy; settings: human, hek293, 24 h; how it was run: as §7
Mus musculus [20] = test: Toxicity in topically dosed mouse assessed as induction of less fur appearance at 200 mg/kg after 14 days by OECD425 guidelines based method; format: organism-based; settings: in vivo, topical_or_ocular, 336 h
[21] = Induction of membrane hydration changes in Laurdan dye containing DPPG:DPPE (88:12) liposomes assessed as reduction in general polarization at 25 to 100 ug/ml by luminescence spectrometry; format: physicochemical; how it was run: as §6
[22] = Toxicity in HEK293 cells assessed as partial induction of cell death at 32 ug/ml incubated for 24 hrs by calcein AM and propidium iodide dye based fluorescence microscopy; settings: human, hek293, 24 h; how it was run: as §7

Molecule | MIC (Escherichia coli [3]) [µg/mL] | HC50 at 1 h [4] [µg/mL] | MIC (Staphylococcus aureus [5]) [µg/mL] | MIC (Staphylococcus aureus [6]) [µg/mL] | further results
CCCCCCCCCC[N+](C)(C)CCCCCCCCCC | – | – | – | – | MBEC (Escherichia coli [1]): Active; MBEC (Staphylococcus aureus [2]): Active
CCCCCCCCNC(=O)C[N+](C)(C)CCCCCCCCCC[N+](C)(C)CC(=O)NCCCCCCCC.[Br-].[Br-] | 1 | 100 | 2 | 1 | –
CCCCCCCCCCNC(=O)C[N+](C)(C)CCCCCCCCCC[N+](C)(C)CC(=O)NCCCCCCCCCC.[Br-].[Br-] | 8 | 55 | 4 | 4 | –
CCCCCCCCNC(=O)C[N+](C)(C)CCCC[N+](C)(C)CC(=O)NCCCCCCCC.[Br-].[Br-] | 8 | 310 | 3.9 | 2 | –
CCCCCCCCCCNC(=O)C[N+](C)(C)CC[N+](C)(C)CC(=O)NCCCCCCCCCC.[Br-].[Br-] | 4 | 65 | 2 | 2 | Activity (Staphylococcus aureus [7]): Active; Activity (Escherichia coli [8]): Active; Selectivity Index [9]: 16; Activity (Escherichia coli [10]): Active; Selectivity Index [11]: 32; Activity (Staphylococcus aureus [12]): Active
CCCCCCCCCCNC(=O)C[N+](C)(C)CCCCCC[N+](C)(C)CC(=O)NCCCCCCCCCC.[Br-].[Br-] | 2 | 58 | 2 | 2 | –
CCCCCCNC(=O)C[N+](C)(C)CCCCCCCC[N+](C)(C)CC(=O)NCCCCCC.[Br-].[Br-] | 31 | > 1000 | 31 | 16 | –
CCCCCCCCNC(=O)C[N+](C)(C)CCCCCCCCCCCC[N+](C)(C)CC(=O)NCCCCCCCC.[Br-].[Br-] | 2 | 65 | 1 | 1 | –
CCCCCCCCCCNC(=O)C[N+](C)(C)CCCCCCCC[N+](C)(C)CC(=O)NCCCCCCCCCC.[Br-].[Br-] | 4 | 55 | 2 | 2 | –
CC(=O)O[C@H]1C[C@@]2(C)[C@@H](C[C@@H](O)[C@H]3[C@@]4(C)CC[C@@H](O)[C@@H](C)[C@@H]4CC[C@@]32C)/C1=C(\CCC=C(C)C)C(=O)O [FUSIDIC ACID] | – | – | – | – | Activity (Staphylococcus aureus [13]): Active; Activity (Staphylococcus aureus [14]): 2.2 log10CFU/g
CCCCCCCCCCNC(=O)C[N+](C)(C)CCCC[N+](C)(C)CC(=O)NCCCCCCCCCC.[Br-].[Br-] | 2 | 60 | 2 | 2 | Activity (Mus musculus [15]): Toxic; Activity (Staphylococcus aureus [7]): Active; Activity [16]: Active; Activity (Escherichia coli [8]): Active; Activity [17]: Toxic; Activity [18]: Toxic; Activity [19]: Toxic; Selectivity Index [9]: 30; Activity (Mus musculus [20]): Toxic; Activity (Escherichia coli [10]): Active; Activity [21]: Active; Selectivity Index [11]: 30; Activity (Staphylococcus aureus [12]): Active; MBEC (Staphylococcus aureus [2]): 31.2 to 62.5 µg/mL
CCCCCCNC(=O)C[N+](C)(C)CCCCCC[N+](C)(C)CC(=O)NCCCCCC.[Br-].[Br-] | 125 | > 1000 | 125 | 62.5 | –
CCCCCCNC(=O)C[N+](C)(C)CCCC[N+](C)(C)CC(=O)NCCCCCC.[Br-].[Br-] | 125 | > 1000 | 125 | 62.5 | –
CCCCCCCCCCCCCC[N+](C)(C)Cc1ccccc1 | – | – | – | – | MBEC (Escherichia coli [1]): Active; MBEC (Staphylococcus aureus [2]): Active
CCCCCCCCCCNC(=O)C[N+](C)(C)CCCCCCCCCCCC[N+](C)(C)CC(=O)NCCCCCCCCCC.[Br-].[Br-] | 500 | 50 | 62 | 31 | –
CCCCCCNC(=O)C[N+](C)(C)CC[N+](C)(C)CC(=O)NCCCCCC.[Br-].[Br-] | 250 | > 1000 | 250 | 125 | –
CCCCCCCCNC(=O)C[N+](C)(C)CCCCCC[N+](C)(C)CC(=O)NCCCCCCCC.[Br-].[Br-] | 6 | 300 | 4 | 2 | Activity (Staphylococcus aureus [7]): Active; Activity (Escherichia coli [8]): Active; Selectivity Index [9]: 50; Activity (Escherichia coli [10]): Active; Selectivity Index [11]: 150; Activity (Staphylococcus aureus [12]): Active
CCCCCCCCNC(=O)C[N+](C)(C)CC[N+](C)(C)CC(=O)NCCCCCCCC.[Br-].[Br-] | 8 | 350 | 3.9 | 2 | –
N,N,N-trimethylhexadecan-1-aminium bromide | – | – | – | – | MBEC (Escherichia coli [1]): Active; MBEC (Staphylococcus aureus [2]): Active
CCCCCCNC(=O)C[N+](C)(C)CCCCCCCCCC[N+](C)(C)CC(=O)NCCCCCC.[Br-].[Br-] | 6 | > 1000 | 4 | 4 | Activity (Staphylococcus aureus [7]): Active; Activity (Escherichia coli [8]): Active; Selectivity Index [9]: 207; Activity (Escherichia coli [10]): Active; Selectivity Index [11]: 310; Activity (Staphylococcus aureus [12]): Active
CCCCCCCCNC(=O)C[N+](C)(C)CCCCCCCC[N+](C)(C)CC(=O)NCCCCCCCC.[Br-].[Br-] | 2 | 212 | 2 | 1 | Activity [22]: Toxic; Activity (Staphylococcus aureus [7]): Active; Activity (Escherichia coli [8]): Active; Activity [18]: Toxic; Activity [19]: Toxic; Selectivity Index [9]: 106; Activity (Escherichia coli [10]): Active; Selectivity Index [11]: 182; Activity (Staphylococcus aureus [12]): Active
